Experimental data reported in paper PMC11865470 (Communications Biology, 2025).
Changes are numbered by the printed parent chain. Read-outs that look alike come from different tables or passages of the source.

Legend:
Otop1 channel = conditions: cited from earlier work
[1] = biological target: T1, mouse Otop1 (mOtop1) channels (Mus musculus, UniProt Q80VM9); assay type: cell-based; conditions: read-out: IC50, inhibition of mOtop1 currents, n = 5-6
T1 sequence (Q80VM9 1-600): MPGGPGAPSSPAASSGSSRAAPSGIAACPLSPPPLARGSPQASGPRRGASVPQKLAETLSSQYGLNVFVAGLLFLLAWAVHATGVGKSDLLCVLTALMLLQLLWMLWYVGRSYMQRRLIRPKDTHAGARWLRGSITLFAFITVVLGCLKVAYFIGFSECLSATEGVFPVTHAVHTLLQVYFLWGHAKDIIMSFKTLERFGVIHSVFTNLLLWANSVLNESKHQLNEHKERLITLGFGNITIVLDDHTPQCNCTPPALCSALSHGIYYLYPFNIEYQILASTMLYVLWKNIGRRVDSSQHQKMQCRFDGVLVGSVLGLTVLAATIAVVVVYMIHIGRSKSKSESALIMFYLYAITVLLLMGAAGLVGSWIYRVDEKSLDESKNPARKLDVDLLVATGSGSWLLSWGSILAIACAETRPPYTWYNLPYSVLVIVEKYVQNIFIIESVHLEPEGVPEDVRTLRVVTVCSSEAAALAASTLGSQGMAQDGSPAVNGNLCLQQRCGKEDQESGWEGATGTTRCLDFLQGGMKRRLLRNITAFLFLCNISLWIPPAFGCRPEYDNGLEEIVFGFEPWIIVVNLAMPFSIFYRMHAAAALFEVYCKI

mOtop1/R554A = biological target: T2, mOtop1/R554A (Mus musculus, UniProt Q80VM9, R554A); assay: patch-clamp, mOtop1 mutant; assay type: cell-based; conditions: 1 mM Zn2+
T2 sequence (Q80VM9 1-600 R554A): T1 sequence (Q80VM9 1-600) with R554A

[2] = biological target: T3, mOtop1 channels co-expressed in HEK293 cells (Mus musculus, UniProt Q80VM9); assay: live cell intracellular pH imaging; assay type: cell-based; conditions: pH 5.0; mOtop1 transfected cells
T3 sequence (Q80VM9 1-600): T1 sequence (Q80VM9 1-600)
Procedure, shortened: (§1)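 HEK293 cells were electroporated (180 V, 25 ms) with pHmScarlet-mTurquise2, with or without mOtop1, and imaged 24 h later. Cells sat in pH 7.4 solution (mM: 140 KCl, 10 NaCl, 1 MgCl2, 20 HEPES), then were shifted to pH 8.5 (Tris), 6.0 (MES) or 5.0 (HomoPIPES). Test compound was 10 μM in the stimulus solution, with acetic acid pH 5.0 as positive control. FpHmScarlet/FmTurquise2 ratio read every 2 s.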

[3] = tested on: HEK293 cells expressing merely pHmScarlet-mTurquise2; assay: live cell intracellular pH imaging; assay type: cell-based; conditions: pH 5.0; nontransfected cells
Procedure, shortened: as §1

mOtop1 channel = conditions: read-out: EC50, activating Otop1 currents; neutral and acidic conditions; cited from earlier work

## Nc1c(S(=O)(=O)O)cc(Nc2ccc(Nc3nc(Cl)nc(Nc4ccccc4S(=O)(=O)O)n3)c(S(=O)(=O)O)c2)c2c1C(=O)c1ccccc1C2=O [Cibacron Blue 3G-A]
Otop1 channel
  action on Otop1: moderate antagonist

## [Zn+2] [Zn^2+]
[1]; currents activated by pH 5.5 alone
  IC50: 72 ± 9 µM
[1]; currents activated by pH 5.5 with 10 μM MFaN
  IC50: 58 ± 13 µM
mOtop1/R554A
  effect on mOtop1/R554A currents: significantly inhibited

## CC(=O)O [acetic acid, reference compound]
[2]
  pHi change, positive control: triggered dramatical pHi dropdown
[3]
  pHi change, positive control: triggered dramatical pHi dropdown

## Cc1ccc(C(C)C)cc1O [carvacrol]
mOtop1 channel
  EC50: ~700 µM
